Nine compounds from paper PMC10114714 (ACS Bio & Med Chem Au, 2021) can be followed below.

“Also recorded” adds a separate entry of the source. A value given as a limit tells only on which side of the number the result lay.

For data set [1], the target named is T1, human mGlu5 (Homo sapiens, UniProt P41594). Kind of data set: cell-based.
Data set [2] is described as follows: Intrinsic clearance in liver microsomes, human. The conditions noted are these: pH 7.4. Format: in vitro ADME.
Another data set has as its target rat mGlu5 (Rattus norvegicus, UniProt P31424). Kind of data set: [3H]methoxyPEPy radioligand competition binding. The conditions noted are these: for displacement of [3H]methoxyPEPy radioligand binding: concentrations up to 100 μM, in words. Background: In a radioligand displacement assay an active substance lowers the binding of a labelled ligand.
Another data set relates to mGlu1–4,7,8. Kind of data set: Functional selectivity over the other mGlu receptors. Format: cell-based.
Data set [3] in a line: Plasma protein binding, human. Format: in vitro ADME. The conditions noted are these: pH 7.4.
The nature of data set [4]: Intrinsic clearance in liver microsomes, mouse. Format: in vitro ADME. The conditions noted are these: pH 7.4. On the technique in general: Liver microsomes are vesicles of endoplasmic reticulum, rich in cytochrome P450 enzymes.
Data set [5] in a line: Plasma protein binding, mouse. The data set is classed as in vitro ADME. The conditions noted are these: pH 7.4.
The nature of data set [6]: Brain homogenate binding, rat. The data set is classed as in vitro ADME. The conditions noted are these: pH 7.4, Rat fu,b.
Data set [7] in a line: Plasma protein binding, rat. Format: in vitro ADME. The conditions noted are these: pH 7.4.
In another data set the test system is marble burying. Briefly: Marble burying assay. The data set is classed as in vivo, mouse. The following applies: male CD-1 mice, 30 mg/kg i.p., in words.
The nature of data set [8]: Mouse IV and PO pharmacokinetics. The data set is classed as in vivo.
Data set [9] in a line: Intrinsic clearance in liver microsomes, rat. Format: in vitro ADME. The conditions noted are these: pH 7.4.
Data set [10] concerns the target T1, human mGlu5. Kind of data set: Calcium fluorescence triple-add assay, mGlu5 PAM mode. The data set is classed as cell-based.
The nature of data set [11]: Rat IV and PO pharmacokinetics. Format: in vivo. In a few lines: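 Plasma pharmacokinetics with IV dosing at 0.20 mg/kg and PO dosing at 10 mg/kg. Read-outs are Cmax, tmax, AUCinf, t1/2 and oral bioavailability F.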
Data set [12] is described as follows: Rat IV plasma/brain level. The conditions noted are these: male, Sprague-Dawley, brain and plasma, 0.2 mg/kg. The data set is classed as in vivo.
The test system of data set [13] is amphetamine-induced hyperlocomotion. Kind of data set: Reversal of amphetamine-induced hyperlocomotion. Format: in vivo. The following applies: rat. In a few lines: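 Male Sprague–Dawley rats, n = 7-8 per group. Test compound is given i.p. at 30 or 60 mg/kg in 10% Tween 80 in H2O, 30 min before amphetamine at 0.75 mg/kg s.c. Locomotion is compared with a vehicle/amphetamine control group.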

The mark [14] stands for this setting: male, Sprague-Dawley, plasma, iv, 0.2 mg/kg.
Where [15] appears, read: male, Sprague-Dawley, plasma, po, 10 mg/kg.

Sequence of rat mGlu5 (P31424 21-1203): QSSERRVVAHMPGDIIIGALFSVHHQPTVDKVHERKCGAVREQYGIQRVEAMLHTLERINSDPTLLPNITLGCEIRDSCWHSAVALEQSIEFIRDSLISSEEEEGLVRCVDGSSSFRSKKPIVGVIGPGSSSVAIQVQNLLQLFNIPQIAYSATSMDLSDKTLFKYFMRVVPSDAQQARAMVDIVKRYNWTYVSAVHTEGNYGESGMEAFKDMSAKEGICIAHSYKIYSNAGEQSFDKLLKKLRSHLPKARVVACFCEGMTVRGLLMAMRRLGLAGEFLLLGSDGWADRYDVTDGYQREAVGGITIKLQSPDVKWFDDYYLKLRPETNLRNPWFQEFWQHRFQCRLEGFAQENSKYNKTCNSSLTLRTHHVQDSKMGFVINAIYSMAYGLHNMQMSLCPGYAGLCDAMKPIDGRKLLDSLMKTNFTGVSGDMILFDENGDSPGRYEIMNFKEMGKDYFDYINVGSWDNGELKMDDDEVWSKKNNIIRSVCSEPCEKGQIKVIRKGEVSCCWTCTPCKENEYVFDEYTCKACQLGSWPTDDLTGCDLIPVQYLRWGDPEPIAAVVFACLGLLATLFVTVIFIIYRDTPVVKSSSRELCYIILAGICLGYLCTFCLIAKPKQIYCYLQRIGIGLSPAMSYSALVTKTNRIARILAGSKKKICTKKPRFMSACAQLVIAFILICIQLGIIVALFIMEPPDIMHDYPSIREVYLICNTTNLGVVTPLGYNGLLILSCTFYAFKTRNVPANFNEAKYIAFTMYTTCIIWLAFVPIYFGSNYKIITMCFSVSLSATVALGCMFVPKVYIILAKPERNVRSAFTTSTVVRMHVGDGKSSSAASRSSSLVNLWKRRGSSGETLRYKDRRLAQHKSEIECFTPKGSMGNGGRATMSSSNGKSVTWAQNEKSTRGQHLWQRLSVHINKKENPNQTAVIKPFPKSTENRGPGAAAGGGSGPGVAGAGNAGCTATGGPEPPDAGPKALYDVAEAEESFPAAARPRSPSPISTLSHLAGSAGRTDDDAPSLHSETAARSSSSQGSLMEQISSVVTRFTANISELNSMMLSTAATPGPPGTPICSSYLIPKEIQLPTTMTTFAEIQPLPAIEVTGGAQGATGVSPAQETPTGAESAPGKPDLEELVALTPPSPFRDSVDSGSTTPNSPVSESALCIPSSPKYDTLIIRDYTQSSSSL
T1 sequence (P41594 21-1212): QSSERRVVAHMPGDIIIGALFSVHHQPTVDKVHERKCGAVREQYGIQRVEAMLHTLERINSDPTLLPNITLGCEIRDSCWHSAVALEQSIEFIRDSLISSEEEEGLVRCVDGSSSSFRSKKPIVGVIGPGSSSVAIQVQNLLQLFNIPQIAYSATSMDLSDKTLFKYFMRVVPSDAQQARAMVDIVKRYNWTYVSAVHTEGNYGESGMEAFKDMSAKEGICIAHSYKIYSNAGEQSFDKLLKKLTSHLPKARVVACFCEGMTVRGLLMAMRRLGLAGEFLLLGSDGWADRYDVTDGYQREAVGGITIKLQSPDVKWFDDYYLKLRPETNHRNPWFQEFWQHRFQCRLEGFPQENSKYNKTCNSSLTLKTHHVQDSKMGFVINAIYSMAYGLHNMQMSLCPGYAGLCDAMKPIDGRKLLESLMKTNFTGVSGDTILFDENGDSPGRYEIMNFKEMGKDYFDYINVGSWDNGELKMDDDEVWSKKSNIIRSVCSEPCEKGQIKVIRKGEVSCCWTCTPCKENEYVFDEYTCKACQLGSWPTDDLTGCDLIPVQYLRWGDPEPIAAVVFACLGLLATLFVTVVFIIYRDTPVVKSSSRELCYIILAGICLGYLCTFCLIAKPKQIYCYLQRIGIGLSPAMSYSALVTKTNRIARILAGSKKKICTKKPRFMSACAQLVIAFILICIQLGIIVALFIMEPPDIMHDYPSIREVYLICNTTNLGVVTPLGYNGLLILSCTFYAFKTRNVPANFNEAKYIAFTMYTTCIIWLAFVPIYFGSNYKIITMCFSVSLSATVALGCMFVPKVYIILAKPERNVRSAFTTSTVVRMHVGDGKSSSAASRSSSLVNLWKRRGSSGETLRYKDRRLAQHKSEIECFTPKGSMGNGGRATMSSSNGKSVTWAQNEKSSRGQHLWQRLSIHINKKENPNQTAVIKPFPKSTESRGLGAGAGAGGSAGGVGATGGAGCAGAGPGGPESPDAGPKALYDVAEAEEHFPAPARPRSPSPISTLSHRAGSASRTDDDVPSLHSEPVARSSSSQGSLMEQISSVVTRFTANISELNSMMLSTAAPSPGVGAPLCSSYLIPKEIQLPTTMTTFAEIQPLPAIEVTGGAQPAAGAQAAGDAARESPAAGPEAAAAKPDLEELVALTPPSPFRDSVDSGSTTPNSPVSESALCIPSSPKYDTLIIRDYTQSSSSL

Turning to `Cc1ncccc1Oc1cc(C(=O)NCc2ccc(F)cn2)nc2ccsc12` [Compound 28c], the IC50 on human mGlu5 [1] was > 30000 nM.

`Cc1ccc(Cc2cc(C(=O)NCc3ccc(F)cn3)nc3ccsc23)cn1` [Compound 27]: the IC50 against human mGlu5 [1] was > 30000 nM.

Consider `O=C(NCc1ccc(F)cn1)c1cc(Oc2cccnc2)c2sccc2n1` [Compound 28d, N-((5-fluoropyridin-2-yl)methyl)-7-(pyridin-3-yloxy)thieno[3,2-b]pyridine-5-carboxamide], for which the CLint scaled at 1 µM stood at 47 mL/min/kg in data set [2], 970 mL/min/kg in data set [4] and 314 mL/min/kg in data set [9]. The compound further gave a Ki on rat mGlu5 of 160 nM. Besides, the “displacement of [3H]methoxyPEPy radioligand binding” value on rat mGlu5 is “full displacement of radioligand binding”. The “functional activity at mGlu1–4,7,8” value in the data set with mGlu1–4,7,8 was > 30 µM. Moreover, the fraction unbound at 6 h, 5 µM in data set [3] was found to be 0.068; in [5], 0.062; in [7], 0.115. The fraction unbound at 6 h, 1 µM in [6] is 0.035. Further, the marble burying result in the data set with marble burying is “anxiolytic activity; also recorded: significant reduction in marble burying; also recorded: Inhibition of marble burying”. In data set [8] (PO 10 mg/kg, in words), the “drug in blood following PO administration” value is “no measurable drug in blood”. This compound had a Vd in data set [8] (plasma, iv, 1 mg/kg) of 8.2 L/kg. The same compound yielded a clearance in data set [8] (plasma, iv, 1 mg/kg) of 141 mL/min/kg. For the same compound, in data set [8] (plasma, iv, 1 mg/kg), the half-life is 41.4 min.

With `Cc1ccc(Nc2cc(C(=O)NCc3ccc(F)cn3)nc3ccsc23)cn1` [Compound 26], the IC50 on human mGlu5 [1] was > 30000 nM.

As for `Cc1ccncc1Oc1cc(C(=O)NCc2ccc(F)cn2)nc2ccsc12` [Compound 28b], the IC50 against human mGlu5 [1] worked out at 203 nM.

In the case of `Cc1ccc(Oc2ccnc(C(=O)NCc3ccc(F)cn3)c2)cn1` [Compound 21d], the “mGlu5 PAM activity” value at human mGlu5 [10] (in words) is “complete loss of activity”.

With `Cc1ccc(Oc2cc(C(=O)NCc3ccc(F)cn3)nc3ccsc23)cn1` [Compound 17a, N-((5-Fluoropyridin-2-yl)methyl)-7-((6-methylpyridin-3-yl)oxy)thieno[3,2-b]pyridine-5-carboxamide], the EC50 on human mGlu5 [10] (hmGlu5 EC50 (μM), Table 2) was 0.52 µM. Further, on human mGlu5 [10] (mGlu5 PAM EC50), the “fold improvement in potency in comparison to hit compound 12” value worked out at 5 fold. In [2], this compound had a CLint scaled at 1 µM of 173 mL/min/kg. Further, at rat mGlu5, the Ki was > 10000 nM and the “displacement of [3H]methoxyPEPy radioligand binding” value is “weak binding”. Further, the “F (%)” value in data set [11] (PO 10 mg/kg, 10 mg/kg) was 8.22%. Besides, in [11] (setting [14]), the Vd worked out at 2.2 L/kg, the clearance was 36.9 mL/min/kg and the half-life is 82.2 min. Further, in data set [11] (setting [15]), the AUC(0-inf) turned out to be 371 ng·h/mL, the highest level (Cmax) was 152 ng/mL and the Tmax came to 30 min. In [12], the Kp at 0.25 h was determined as 0.83 and the Kp uu at 0.25 h is 0.52. Further, the “functional activity at mGlu1–4,7,8” value in the data set with mGlu1–4,7,8 was > 30 µM. The same compound returned a fraction unbound at 6 h, 5 µM in data set [3] of 0.056. Also, the “reversal of AHL” value in [13] (60 mg/kg i.p., 30 min prior to 0.75 mg/kg s.c. amphetamine) is ~30%. In addition, the “reversal of amphetamine-induced hyperlocomotion” value in data set [13] (30 or 60 mg/kg i.p., in words) is “reversed amphetamine-induced hyperlocomotion; also recorded: Dose-dependent reversal”. Besides, the unbound share (fraction unbound) at 6 h, 1 µM in data set [6] worked out at 0.03. In addition, the free fraction (fraction unbound) at 6 h, 5 µM in [7] was 0.048. For the same compound, the CLint scaled at 1 µM in data set [9] was determined as 152 mL/min/kg.

For the compound `Cc1cncc(Oc2cc(C(=O)NCc3ccc(F)cn3)nc3ccsc23)c1` [Compound 28a], the IC50 at human mGlu5 [1] was 260 nM.

With `Cc1ccc(Oc2cc(C(=O)NCc3ccc(F)cn3)nc3ccsc23)nc1` [Compound 28e], the IC50 at human mGlu5 [1] amounted to 1900 nM.

A word on the IC50: it is the concentration that inhibits the measured activity by half. A high value points to a need for much substance. A word on the CLint scaled: it is the rate of metabolic loss divided by the concentration. A word on the Ki: it is the equilibrium dissociation constant of an inhibitor or competing ligand from its target. Higher therefore signals weaker binding. In general, fraction unbound refers to free concentration divided by total concentration. Read a low fraction unbound as little free substance. Usually half-life stands for the time needed for the level to fall by half in the phase considered. A low value points to fast loss. By EC50 is commonly meant the concentration needed to bring the measured effect to its halfway point. Broadly, the AUC(0-inf) is the area under the concentration-time curve extrapolated to infinity. Low values mean less exposure, high ones more exposure. Broadly, the Cmax is the maximum level reached in the sampled fluid or tissue. What is called Tmax is the time at which the peak concentration occurs. As a reminder, the Kp is tissue or fluid exposure divided by exposure in the circulation.
